In general, IC50 refers to the concentration that inhibits the measured activity by half.

Holding throughout (assay type): functional, cell-based
The subject of assay [1] is A549. Kind of assay: Cytotoxicity against human A549 cells by MTT assay. The method, boiled down: (§1)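 MTT read-out of tumour-cell viability. IC50 values in µM are reported as means of three independent experiments.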
In general terms: Formazan colour is commonly taken as a measure of viable cells.

For assay [2], the system named is A2780. Briefly: Cytotoxicity against human A2780 cells by MTT assay. The method, boiled down: as §1
The subject of assay [3] is Bel-7402. Briefly: Cytotoxicity against human Bel-7402 cells by MTT assay. The essentials:
as §1

In assay [4] the test system is HCT-8. Kind of assay: Cytotoxicity against human HCT8 cells by MTT assay. The method, boiled down:
as §1

Assay [5] deals with BGC-823. Briefly: Cytotoxicity against human BGC-823 cells by MTT assay. The essentials: as §1

Regarding `CCC(C)C(=O)O[C@H]1[C@H](OC(=O)/C=C/c2ccccc2)C(C)(C)C[C@H]2C3=CC[C@@H]4[C@@]5(C)CC[C@H](O[C@@H]6O[C@H](C(=O)O)[C@@H](O)[C@H](O)[C@H]6O[C@@H]6O[C@H](CO)[C@@H](O)[C@H](O)[C@H]6O)C(C)(C)[C@@H]5CC[C@@]4(C)[C@]3(C)[C@@H](O)[C@@H](O)[C@]21CO` (stereo not given in full) [SYMPLOCOSOSIDE N], the IC50 in assay [1] is above 10 µM; in assay [2], 3.2 µM; in assay [3], 1.7 µM; in assay [4] it was 1.8 µM; in assay [5], above 10 µM.

Consider `CC(=O)O[C@@H]1[C@@H](O[C@@H]2O[C@H](CO)[C@@H](O)[C@H](O)[C@H]2O)[C@H](O[C@H]2CC[C@]3(C)[C@H]4CC=C5[C@@H]6CC(C)(C)C[C@H](OC(=O)/C=C(/C)CCC=C(C)C)[C@]6(CO)[C@H](O)[C@H](O)[C@@]5(C)[C@]4(C)CC[C@H]3C2(C)C)O[C@H](C(=O)O)[C@H]1O[C@@H]1O[C@@H](CO)[C@H](O)[C@H]1O` [SYMPLOCOSOSIDE O], for which the IC50 was above 10 µM in assay [1]; above 10 µM in assay [2]; 2.4 µM in assay [3]; 1.7 µM in assay [4]; above 10 µM in assay [5].

Turning to `CCC(C)C(=O)O[C@H]1[C@H](OC(=O)c2ccccc2)C(C)(C)C[C@H]2C3=CC[C@@H]4[C@@]5(C)CC[C@H](O[C@@H]6O[C@H](C(=O)O)[C@@H](O[C@@H]7O[C@@H](CO)[C@H](O)[C@H]7O)[C@H](OC(C)=O)[C@H]6O[C@@H]6O[C@H](CO)[C@@H](O)[C@H](O)[C@H]6O)C(C)(C)[C@@H]5CC[C@@]4(C)[C@]3(C)[C@@H](O)[C@@H](O)[C@]21CO` (stereo not given in full) [SYMPLOCOSOSIDE P], the IC50 in assay [1] was above 10 µM; in assay [2], 3.3 µM; in assay [3], above 10 µM; in assay [4] it was above 10 µM; in assay [5] it was above 10 µM.

Regarding `CCOC(=O)[C@H]1O[C@@H](O[C@H]2CC[C@]3(C)[C@H]4CC=C5[C@@H]6CC(C)(C)[C@@H](OC(=O)/C=C(/C)CCC=C(C)C)[C@H](OC(=O)C(C)CC)[C@]6(CO)[C@H](O)[C@H](O)[C@@]5(C)[C@]4(C)CC[C@H]3C2(C)C)[C@H](O[C@@H]2O[C@H](CO)[C@@H](O)[C@H](O)[C@H]2O)[C@@H](O)[C@@H]1O[C@@H]1O[C@@H](CO)[C@H](O)[C@H]1O` (stereo not given in full) [SYMPLOCOSOSIDE Q], the IC50 in assay [1] is above 10 µM; in assay [2], 5.5 µM; in assay [3], above 10 µM; in assay [4], above 10 µM; in assay [5] it was above 10 µM.

Turning to `CCC(C)C(=O)O[C@H]1[C@H](OC(=O)/C=C(/C)CCC=C(C)C)C(C)(C)C[C@H]2C3=CC[C@@H]4[C@@]5(C)CC[C@H](O[C@@H]6O[C@H](C(=O)O)[C@@H](O)[C@H](O)[C@H]6O[C@@H]6O[C@H](CO)[C@@H](O)[C@H](O)[C@H]6O)C(C)(C)[C@@H]5CC[C@@]4(C)[C@]3(C)[C@@H](O)[C@@H](O)[C@]21CO` (stereo not given in full) [SYMPLOCOSOSIDE R], the IC50 in assay [1] was above 10 µM; in assay [2] it was 1.9 µM; in assay [3], 4.1 µM; in assay [4] it was 4.4 µM; in assay [5] it was above 10 µM.

With `CCC(C)C(=O)O[C@H]1[C@H](OC(=O)/C=C/c2ccccc2)C(C)(C)C[C@H]2C3=CC[C@@H]4[C@@]5(C)CC[C@H](O[C@@H]6O[C@H](CO)[C@@H](O[C@@H]7O[C@@H](CO)[C@H](O)[C@H]7O)[C@H](O)[C@H]6O[C@@H]6O[C@H](CO)[C@@H](O)[C@H](O)[C@H]6O)C(C)(C)[C@@H]5CC[C@@]4(C)[C@]3(C)[C@@H](O)[C@@H](O)[C@]21CO` (stereo not given in full) [SYMPLOCOSOSIDE X], the IC50 in assay [1] was 2.1 µM; in assay [2], 1.6 µM; in assay [3], 1.8 µM; in assay [4] it was 1.7 µM; in assay [5] it was above 10 µM.

Consider `CCC(C)C(=O)O[C@H]1[C@H](OC(=O)/C=C/c2ccccc2)C(C)(C)C[C@H]2C3=CC[C@@H]4[C@@]5(C)CC[C@H](O[C@@H]6O[C@H](CO)[C@@H](O[C@@H]7O[C@@H](CO)[C@H](O)[C@H]7O)[C@H](OC(C)=O)[C@H]6O[C@@H]6O[C@H](CO)[C@@H](O)[C@H](O)[C@H]6O)C(C)(C)[C@@H]5CC[C@@]4(C)[C@]3(C)[C@@H](O)[C@@H](O)[C@]21CO` (stereo not given in full) [SYMPLOCOSOSIDE Y], for which the IC50 in assay [1] was above 10 µM; in assay [2], 3.4 µM; in assay [3], above 10 µM; in assay [4], above 10 µM; in assay [5], above 10 µM.

Values taken from ChEMBL document CHEMBL1158120, “Cytotoxic oxygenated triterpenoid saponins from Symplocos chinensis” (J Nat Prod, 2006).
